Read-outs that look alike come from different tables or passages of the source.
What was measured:
[1] = system: C57BL/6J mice; experiment: THC drug discrimination in mice; format: in vivo; details: for ED50 (± SEM), THC drug discrimination: compound alone, i.p. 30 min pre-session; for substitution for the THC training dose: mice of both sexes
[2] = target: T1, CB1 receptor (Mus musculus, UniProt P47746); experiment: [3H]CP55,940 displacement binding in mouse cerebellar membranes; parameters: species or system ICR mice; details: read-out: CB1 Binding Affinity (Ki in nM), cerebellum, N = 4 / value
T1 sequence (P47746 whole entry): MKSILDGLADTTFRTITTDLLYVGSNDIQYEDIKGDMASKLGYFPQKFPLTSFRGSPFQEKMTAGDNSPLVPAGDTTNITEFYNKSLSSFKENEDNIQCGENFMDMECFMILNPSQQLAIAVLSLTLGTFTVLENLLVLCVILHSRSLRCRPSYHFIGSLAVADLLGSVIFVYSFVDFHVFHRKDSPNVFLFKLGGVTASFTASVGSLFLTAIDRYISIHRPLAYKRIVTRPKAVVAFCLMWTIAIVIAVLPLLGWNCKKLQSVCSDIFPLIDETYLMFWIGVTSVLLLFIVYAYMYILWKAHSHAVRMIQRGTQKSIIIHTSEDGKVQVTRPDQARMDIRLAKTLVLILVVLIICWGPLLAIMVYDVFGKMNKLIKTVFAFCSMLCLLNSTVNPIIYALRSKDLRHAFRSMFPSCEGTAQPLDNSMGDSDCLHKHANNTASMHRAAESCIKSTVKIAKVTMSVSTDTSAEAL

[3] = system: rats; details: ref Tseng and Craft (2001); cited from earlier work
[4] = system: ICR mice; experiment: Cannabinoid tetrad: ring immobility; format: in vivo; details: for effect on ring immobility: ICR mice of both sexes; for Ring Immobility ED50 (± SEM): i.p., n=6, maximal effect 100% immobility
Method in brief: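 Drug-naïve adult ICR mice, males and females (n=6 per sex per dose), were dosed with vehicle or test compound. At 50 min post-injection each mouse was placed on an elevated ring. Time spent immobile over 5 min was divided by 300 s and multiplied by 100 to give percent immobility.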

[5] = system: ICR mice; experiment: Cannabinoid tetrad: locomotor activity; format: in vivo; details: female and male ICR mice, i.p., 10 min session 30 min after injection
[6] = system: ICR mice; experiment: Cannabinoid tetrad: rectal temperature; format: in vivo; details: for effect on body temperature: ICR mice of both sexes; for Body Temperature ED50 (± SEM): i.p., n=6, maximal effect −6°C
Method in brief: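 Adult drug-naïve ICR mice of both sexes (n=6 per sex per dose) received vehicle or test compound. Baseline rectal temperature was taken before injection. Temperature was re-measured immediately after a 10 min locomotor session that began 30 min post-injection. […] It came from least-squares linear regression on the linear part of the dose-effect curve against log10 dose.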

[7] = ref Huestis, 2007; Mazur et al., 2009; cited from earlier work
[8] = target: CB1 receptor (Rattus norvegicus, UniProt P20272); experiment: Agonist-stimulated [35S]GTPγS binding in rat cerebellar membranes; format: biochemical, Sprague-Dawley rats; details: rat cerebellum, both sexes
Sequence of CB1 receptor (Rattus norvegicus, UniProt P20272) (P20272 whole entry): as the sequence (P47746 whole entry) above, with D95E counted along it

[9] = system: Sprague-Dawley rats; experiment: THC drug discrimination in rats; format: in vivo
[10] = target: T1, CB1 receptor; experiment: Agonist-stimulated [35S]GTPγS binding in mouse cerebellar membranes; format: biochemical, ICR mice; details: mouse cerebellum, both sexes

Which “rightward shift of THC dose-effect curve” value ([1]; 1 mg/kg antagonist i.p. 10 min before THC, both sexes) does the source give for `Cc1c(C(=O)NN2CCCCC2)nn(-c2ccc(Cl)cc2Cl)c1-c1ccc(Cl)cc1` [rimonabant, 5-(4-chlorophenyl)-1-(2,4-dichlorophenyl)-4-methyl-N-(piperidin-1-yl)-1H-pyrazole-3-carboxamide] here?
Its value is ~ 7 fold.

What about the “effect of antagonist on substitution by 1 mg/kg 11-OH-THC” value ([1]; 1 mg/kg rimonabant or 3 mg/kg SR144528 i.p. 10 min prior, n=8/sex) of the same compound?
Its value is “blocked maximal substitution produced by 1 mg/kg 11-OH-THC”.

And the “response rate compared to vehicle” value ([1]; male mice, subset n=8)?
The value was “significantly suppressed compared to vehicle alone treatment”.

With `CCCCCCC(C)(C)c1ccc([C@@H]2C[C@H](O)CC[C@H]2CCCO)c(O)c1` [CP55,940] as the compound, how does the Ki ([2]; female mice) read?
Its Ki is 0.48 nM.

And the Ki ([2]; male mice)?
Its Ki is 0.56 nM.

Which results are given for “11-OH-Δ^9-tetrahydrocannabinol [11-OH-THC]”?
potency in female vs male rats [3]: about twice as potent in female than male rats; effect on ring immobility [4]: clear and significant dose-dependent increases in ring immobility; greater potency than THC, catalepsy ([4]; ICR mice, range across sexes): 7- to 15 fold; Ring Immobility ED50 (± SEM) ([4]; female ICR mice): 0.16 (out of range); Ring Immobility ED50 (± SEM) ([4]; male ICR mice): 0.57 (0.07–4.57); effect on locomotor activity [5]: Neither drug significantly decreased locomotor activity; effect on body temperature [6]: decreases in body temperature; greater potency than THC, hypothermia ([6]; ICR mice, range across sexes): 7- to 31 fold; Body Temperature ED50 (± SEM) ([6]; female ICR mice): 0.19 (0.006–6.1); Body Temperature ED50 (± SEM) ([6]; male ICR mice): 0.70 (0.22–2.26); greater potency than THC in THC drug discrimination ([1]; C57Bl/6J mice, range across sexes): 7- to 9 fold; more potent than THC in THC drug discrimination ([1]; female mice): 7 fold; response rate compared to vehicle ([1]; female mice, subset n=8): but not in females; ED50 (± SEM), THC drug discrimination ([1]; female mice, subset n=8): 0.28 mg/kg; more potent than THC in THC drug discrimination ([1]; male mice): 9 fold; response rate compared to vehicle ([1]; male mice, subset n=8): significantly decreased by 3 mg/kg 11-OH-THC; ED50 (± SEM), THC drug discrimination ([1]; male mice, subset n=8): 0.24 mg/kg; substitution for the THC training dose [1]: dose-dependently substituted for THC

With `CCCCCc1cc(O)c2c(c1)OC(C)(C)[C@@H]1CCC(C(=O)O)=C[C@@H]21` [THC-COOH, 11-nor-9-carboxy-Δ^9-tetrahydrocannabinol] as the compound, how does the cannabimimetic effects [7] read?
Its cannabimimetic effects is “lacks cannabimimetic effects”.

Which results are given for `CCCCCc1cc(O)c2c(c1)OC(C)(C)[C@@H]1CCC(C)=C[C@@H]21` [THC, Δ^9-tetrahydrocanabinol]?
functional character in [35S]GTPγS assay [8]: partial agonists; effect on ring immobility [4]: clear and significant dose-dependent increases in ring immobility; effect on locomotor activity [5]: Neither drug significantly decreased locomotor activity; effect on body temperature [6]: decreases in body temperature; more potent in female than in male rats ([9]; THC drug discrimination): 2.8 fold; substitution for the THC training dose ([9]; rats of both sexes): dose-dependently substituted for the 1.7 mg/kg training dose in both sexes; response rate compared to vehicle ([9]; rats, both sexes): 3 mg/kg THC significantly decreased overall responding across both sexes; response rate compared to vehicle ([1]; all mice (15 female, 20 male), first and second THC dose-effect curves): significantly increased overall responding across both sexes at doses of 3 and 5.6 mg/kg during the first test and over a dose range of 3–10 mg/kg during the second test; response rate compared to vehicle ([1]; female mice, subset n=8): but not in females; response rate compared to vehicle ([1]; male mice, subset n=8): significantly decreased by 30 mg/kg THC; substitution for the THC training dose [1]: dose-dependently substituted for the 5.6 mg/kg training dose; functional character in [35S]GTPγS assay [10]: partial agonists

Reference: paper PMC7750258 (Progress in neuro-psychopharmacology & biological psychiatry, 2020)
